From article PMC9977173 (Science Advances, 2023)
Where a SMILES comes first, the peptide text is derived from it. Bridges are numbered along the chain shown (N, C = ends). Roman numbers before positions name the chains, in order. The star is where a group is joined. X1 = O=C(Cn1cc(CCCC(=O)*)nn1)NC(COCc1cn(CCO[C@H]2O[C@H](CO)[C@@H](O)[C@H](O)[C@@H]2O)nn1)(COCc1cn(CCO[C@H]2O[C@H](CO)[C@@H](O)[C@H](O)[C@@H]2O)nn1)COCc1cn(CCO[C@H]2O[C@H](CO)[C@@H](O)[C@H](O)[C@@H]2O)nn1

How the values were obtained:
[1] = test system: orthotopic bladder tumor; assay type: in vivo, mouse; conditions: 500 μM, 100 μl, intravesical instillation
Summary of the method: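 Once bladder tumor growth was confirmed, test compound (500 µM, 100 µl) was instilled intravesically and kept in the bladder for 60 min. Whole-body fluorescence was scanned with IVIS at 1, 4, 8, 12, 24, 48 and 72 h. The bladder was exteriorised and imaged ex vivo at 1 h after infusion.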

[2] = test system: C57BL/6 mice
[3] = test system: EJ cells; test: Colony formation assay; assay type: cell-based, human; conditions: versus saline and PepCXCR4
Summary of the method: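 EJ cells (200 per well) were grown in DMEM in six-well plates at 37°C, 5% CO₂ until visible colonies appeared. Colonies were rinsed twice with saline, fixed in 4% paraformaldehyde for 15 min and stained with Giemsa for 10 to 30 min. They were photographed and counted. Colony formation efficiency = clones/inoculated cells × 100%.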

[4] = test system: EJ cells; test: SEM of nanofibrils on EJ cell surface; assay type: cell-based, human; conditions: 50 μM, 12 and 24 hours
Summary of the method: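 EJ cells (1 × 10⁵ per well) were seeded on silicon wafers and cultured 12 h. Saline or test compound (50 µM) was then added for a further 12 and 24 h. The cell surface was examined by scanning electron microscopy.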

[5] = test system: EJ cells; test: Cell viability; assay type: cell-based, human; conditions: 50 μM, 24 hours, CCK-8; n = 3
Summary of the method: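 Cells were seeded at 5 × 10⁴ per well in RPMI 1640 and cultured overnight at 37°C, 5% CO₂. Test compound was added at 10, 20, 50, 100, 200 or 500 µM for 24 h, then CCK-8 for 2 h at 37°C. Absorbance was read at 450 nm against a 690 nm reference. Viability = (A_s − A_b)/(A_c − A_b) × 100% versus saline-treated wells. Run in triplicate.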

[6] = test system: CD86^+ and CD206^+ TAMs, CD4^+ and CD8^+ T cells proximal to CXCR4^+ tumor cells; test: Spatial distance of immune cells to CXCR4^+ tumor cells; assay type: in vivo, mouse
[7] = test system: EJ cells (CXCR4); test: CLSM imaging of bsGP; assay type: cell-based, human
[8] = test system: TNF-α, IL-12, IL-10 and TGF-β; test: Intratumoral cytokines in homogenized tumor tissues; assay type: in vivo, mouse; conditions: versus saline and PepCXCR4
[9] = test system: pErk and pAkt (CXCR4 downstream) in EJ cells; test: Western blot of Erk and Akt phosphorylation in EJ cells; assay type: cell-based, human
Summary of the method: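 EJ cells were lysed in buffer with protease inhibitor and centrifuged 15 min; protein was measured by BCA. 30 µg protein was run on SDS-PAGE and transferred to PVDF. Membranes were blocked 1 to 2 h at room temperature in 5% nonfat milk, 0.1% Tween 20, 10 mM TBS. Primary antibody was applied overnight at 4°C, then secondary for 1 to 2 h at room temperature. Detection was by chemiluminescence.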

[10] = test system: MB49-Luc orthotopic bladder cancer; conditions: mouse, in vivo
[11] = test system: EJ xenograft tumor; test: Antitumor efficiency in EJ xenograft mice; assay type: in vivo, mouse; conditions: 500 μM, 100 μl, intravenous, five doses
Summary of the method: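 BALB/c nude mice (6 to 8 weeks, 16 to 18 g) received 5 × 10⁶ EJ cells in 100 µl s.c. in the right flank. Mice were randomised into groups of n = 6. Saline, test compound (500 µM, 100 µl) or plerixafor (100 µM, 100 µl) was given i.v. by tail vein once a day for five doses. Tumor volume was measured by calipers and body weight recorded every other day.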

[12] = test system: RAW264.7 cells; test: CLSM imaging of bsGP; assay type: cell-based; conditions: Cy-labeled bsGP
[13] = test system: NF-κB in tumor tissues; test: Western blot of NF-κB phosphorylation in tumor tissues; assay type: in vivo, mouse; conditions: 500 μM, 100 μl, every 2 days, five times; compared with mannose
[14] = test system: M2-like (CD206) and M1-like (CD86) macrophages; test: Flow cytometry of TAM polarization in tumors; assay type: in vivo, mouse
[15] = test system: CD8^+ T cells and Tregs in tumor; test: Flow cytometry of tumor T cells; assay type: in vivo, mouse
[16] = test system: CD86^+ and CD206^+ TAMs, CD4^+ and CD8^+ T cells; test: Multiplex immunofluorescence of whole tumor slices; assay type: in vivo, mouse
[17] = test system: EJ cells; test: Transwell migration assay; assay type: cell-based, human; conditions: 50 μM, 24 hours; versus saline and PepCXCR4
Summary of the method: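 EJ cells (1 × 10⁵) in 150 µl serum-free DMEM were placed in the upper Transwell chamber with saline or test compound (50 µM). Complete medium was in the lower chamber. After 24 h, non-migrated cells were swabbed away. Migrated cells were fixed in 4% paraformaldehyde, stained with 0.05% crystal violet for 10 min, photographed and counted.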

[18] = test system: EJ xenograft tumor; conditions: 500 μM, 100 μl, intravenous
[19] = test system: tumor fibrosis in MB49-Luc tumor; test: Tumor fibrosis; assay type: in vivo, mouse; conditions: versus saline and PepCXCR4
[20] = test system: tumor tissue in orthotopic bladder cancer mice; test: Tumor penetration by immunofluorescence of frozen sections; assay type: in vivo, mouse; conditions: Cy-labeled bsGP; distance from vessels, compared with antibody
Summary of the method: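 Orthotopic EJ xenograft nude mice with tumors of about 200 mm³ received saline or test compound (500 µM, 100 µl) by intravesical instillation. Frozen tumor sections were imaged by confocal microscopy.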

[21] = immunofluorescence, versus saline

## CC(C)C[C@H](NC(=O)[C@H](Cc1ccc(O)cc1)NC(=O)CNC(=O)[C@H](CC(C)C)NC(=O)[C@@H]1CCCN1C(=O)CCCc1cn(CC(=O)NC(COCc2cn(CCO[C@H]3O[C@H](CO)[C@@H](O)[C@H](O)[C@@H]3O)nn2)(COCc2cn(CCO[C@H]3O[C@H](CO)[C@@H](O)[C@H](O)[C@@H]3O)nn2)COCc2cn(CCO[C@H]3O[C@H](CO)[C@@H](O)[C@H](O)[C@@H]3O)nn2)nn1)C(=O)NCC(=O)NCCCC[C@H](NC(=O)[C@H](CCCCN)NC(=O)[C@H](CC(=O)O)NC(=O)[C@@H]1CCCN1C(=O)[C@H](CCCNC(=N)N)NC(=O)[C@H](Cc1c[nH]cn1)NC(=O)[C@H](Cc1c[nH]c2ccccc12)NC(=O)[C@H](CO)NC(=O)[C@H](C)NC(=O)CNC(=O)[C@@H](N)CC(C)C)C(=O)N[C@@H](CC(C)C)C(=O)N[C@H](C(=O)N[C@@H](Cc1ccccc1)C(=O)N[C@@H](Cc1ccccc1)C(=O)N[C@@H](C)C(=O)N[C@@H](CCC(=O)O)C(=O)N[C@@H](CS)C(=O)NCC(=O)O)C(C)C [bsGP] (I: H-LGASWHRPDKKLVFFAECG-OH / II: X1-PLGYLG; amide I:11-II:C; N-terminus and C-terminus assumed)
[1]
  fluorescence signal at the tumor site: evident fluorescence signals
[2]; C57BL/6 mice
  body weight loss: without loss of body weight
[2]; intravesical, treatment dose
  severe systemic toxicity: did not induce severe systemic toxicity
[2]; red skin or reduced food consumption
  signs of a deteriorating general condition: no signs of a deteriorating general condition
[3]
  cell proliferation capacity: substantially decreased
[4]
  nanofibrillar network on EJ cell surface: presence of a nanofibrillar network
[5]
  effect on viability of EJ cells: no substantial impact
[6]; 5- to 10-μm radius
  decrease of CD206^+ M2-like TAMs versus saline: 20%
  number of CD86^+ M1-like TAMs near tumor cells: up to 6.22 × 10^4
[6]; spatial distance 10 μm
  CD4^+ T cell counts relative to saline: 4.0 fold
  CD8^+ T cell counts relative to saline: 5.5 fold
[6]; spatial distance 10 μm (text: 5- to 10-μm radius)
  CD86^+ counts relative to saline: 2.6 times
[7]; Cy-labeled bsGP, 50 μM, pH 7.4, saline, 37°C, 15 min
  localization on EJ cells: observed on the cytomembrane of tumor cells (EJ)
[7]; EJ cells transfected with GFP-encoded CXCR4
  colocalization with GFP-encoded CXCR4: Overlapping green fluorescence (CXCR4) with red fluorescence (bsGP)
[8]
  intratumoral secretion of IL-10: down-regulated
  intratumoral secretion of IL-12: substantially up-regulated
  intratumoral secretion of TGF-β: down-regulated
  intratumoral secretion of TNF-α: substantially up-regulated
[9]; 0, 20, 50 and 100 μM for 24 hours, 50 μM for 0, 24, 36, 48 hours
  dose dependence of MAPK pathway suppression (pErk, pAkt): suppressed in a dose-dependent manner
[9]; 50 μM, 24 hours
  phosphorylation of Erk and Akt: strongly inhibited
[10]
  recurrence rate: 22%
  survival rate at 60 days: 78%
[11]
  body weight loss, EJ xenograft: no obvious loss of body weight
[12]
  localization on RAW264.7 cells: observed on the cytomembrane
[13]
  NF-κB phosphorylation in tumor tissues: effectively activated
[14]; from 14.2 to 25.4%
  increase of M1-like TAMs: approximately 11.2%
[14]; from 29.2 to 17.3%
  decrease of M2-type macrophages: approximately 11.9%
[15]; saline 8.58%
  CD4^+Foxp3^+ Tregs: 6.80%
[15]; saline 9.44%
  granzyme B^+CD8^+ T cells: 19.60%
[15]; saline 16.3%
  proportion of CD45^+CD3^+CD8^+ T cells: 25.8%
[16]; MB49-Luc, C57BL/6, 500 μM, 100 μl, every other day, five times, saline 1.74%
  CD4^+ T cells in whole tumor slice: 4.35%
[16]; MB49-Luc, C57BL/6, 500 μM, 100 μl, every other day, five times, saline 20.94%
  CD206^+ M2-like TAMs in whole tumor slice: 13.0%
[16]; immunofluorescence
  increase of CD86^+ M1-like TAMs: 2.3 fold
[16]; [21]
  increase of CD4^+ T cells: 2.5 fold
  increase of CD8^+ T cells: 2.6 fold
[17]
  migration capacity: evidently decreased
[18]
  signal-to-noise ratio: 7.8 fold
  time of highest tumor accumulation: 4 h
  time to target tumor tissue: ≤ 1 h
[18]; 4 hours
  tumor accumulation relative to PepCXCR4: nearly fourfold
[18]; nanofiber formed in situ
  retention in tumor tissue: up to 48 hours
[19]
  tumor fibrosis: strongly inhibited
[20]
  penetration in tumor tissue: deep penetration capability
